Screening results deposited in PubChem by several laboratories.
GC-A act: GC-A (human) enzyme activation. 0.14% of 370,000 active. activation, % at 10 µM. P16066. HEK293 GC-A cells, cGMP TR-FRET, EC30 ANP; 0% at EC30 ANP, 100% saturating ANP. AID 1671463; in the data active means activation above about 40%
ASAP1 GAP inh: ASAP1 ArfGAP inhibition; 0.19% of 360,000 active; AID 624377; Q9ULH1; inhibition, % at 16.5 µM; ASAP1-stimulated ARF1 GTP hydrolysis, GDP FP detection; in the data active means inhibition above about 25%;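 further: 0% = vehicle with enzyme and substrate and 100% = no enzyme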
HCV core dimer: blocks dimerization of HCV core protein; 0.33% of 300,000 active; TR-FRET GST/Flag-core106 dimerization, 1536-well; inhibition, % at 5 µM;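 active means inhibition above the mean of all tested compounds plus 3 SD, set per screening campaign, cut at about 45% in these data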
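Assay system: tagged HCV core106 pair (GST and Flag); medium: KF-containing HEPES buffer, pH 7.45, DTT, CHAPS, BSA; also added: Eu donor and XL665 acceptor anti-tag antibodies; dosing: 5 µM single dose; timing: compound-protein-antibody incubation 4 h at 22.5 °C; signal: TR-FRET 671 and 617 nm emission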
CTSL1 counter: counter-screen for PFM18AAP inhibitors: inhibitors of F. hepatica cathepsin L1. recombinant F. hepatica cathepsin L1, Z-Leu-Arg-MCA fluorescence. inhibition, % at 5.96 µM. 0.49% of 300,000 active;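 active means inhibition above the mean of all tested compounds plus 3 SD, set per screening campaign, cut at about 17% in these data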;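 further: 0% = plate median of test compound wells and 100% = 1 µM Z-Phe-Ala-diazomethylketone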
ARFGAP1 inhibitor: inhibitors of rat ARFGAP1; Arfgap1-stimulated ARF1 GTP hydrolysis, GDP FP detection; inhibition, % at 16.5 µM; 0.26% of 360,000 active; AID 651572;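 active means inhibition above a per-plate limit, mean inhibition of low control wells plus 3 SD, cut at about 25% in these data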;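 further: 0% = DMSO wells with enzyme and 100% = wells lacking Arfgap1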
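system = rat Arfgap1 catalytic domain, aa 1-136 | technique = FP, GDP Alexa 633 tracer displaced from anti-GDP antibody, 620/688 nm | compound = one concentration, 16.5 µM, DMSO 1.26% | medium = HEPES-based buffer, pH 7.5 | timing = compound-enzyme preincubation 20 min, reaction 120 min, detection 60 min, 25 °C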
NPR2 activator: GC-B (human) receptor activation. P20594. HEK293-GC-B cells, CNP EC30, cGMP TR-FRET; 0% at EC30 CNP, 100% saturating CNP. activation, % at 10 µM. 0.11% of 370,000 active;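 active means activation at 10 µM reaching about 35% in either raw or pattern-adjusted values, limit read from the data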
Target sequence (P20594 whole entry, looked up): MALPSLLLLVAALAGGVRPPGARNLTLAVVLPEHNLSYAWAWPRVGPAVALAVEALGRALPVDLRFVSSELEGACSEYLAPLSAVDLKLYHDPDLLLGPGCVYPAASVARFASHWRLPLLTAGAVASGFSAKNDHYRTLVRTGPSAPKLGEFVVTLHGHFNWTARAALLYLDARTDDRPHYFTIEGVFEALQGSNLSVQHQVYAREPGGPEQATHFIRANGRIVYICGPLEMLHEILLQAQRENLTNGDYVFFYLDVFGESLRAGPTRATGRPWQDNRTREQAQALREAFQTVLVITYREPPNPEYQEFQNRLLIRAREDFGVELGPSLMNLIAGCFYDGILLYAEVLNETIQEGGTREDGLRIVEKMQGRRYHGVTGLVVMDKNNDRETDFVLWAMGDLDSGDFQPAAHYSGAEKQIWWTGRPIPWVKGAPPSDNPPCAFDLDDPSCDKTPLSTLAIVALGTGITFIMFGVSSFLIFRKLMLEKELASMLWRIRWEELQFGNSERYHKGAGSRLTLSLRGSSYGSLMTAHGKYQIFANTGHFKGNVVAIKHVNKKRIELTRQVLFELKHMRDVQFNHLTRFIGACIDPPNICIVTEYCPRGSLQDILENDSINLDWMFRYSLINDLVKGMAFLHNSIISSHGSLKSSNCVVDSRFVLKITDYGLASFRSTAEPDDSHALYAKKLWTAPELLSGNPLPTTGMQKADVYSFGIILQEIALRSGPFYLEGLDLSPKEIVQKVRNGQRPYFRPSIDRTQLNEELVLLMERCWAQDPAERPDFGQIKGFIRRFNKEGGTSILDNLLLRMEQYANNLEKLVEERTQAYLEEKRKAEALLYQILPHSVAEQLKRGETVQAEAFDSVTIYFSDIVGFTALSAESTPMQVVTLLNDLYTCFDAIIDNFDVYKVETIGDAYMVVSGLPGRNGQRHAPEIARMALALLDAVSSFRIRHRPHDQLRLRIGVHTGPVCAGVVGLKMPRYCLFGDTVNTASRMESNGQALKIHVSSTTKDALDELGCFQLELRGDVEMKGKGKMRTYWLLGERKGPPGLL
ARFGAP1 confirm: rat ARFGAP1 inhibition, confirmed | shares compounds with ARFGAP1 inhibitor | ARFGAP1-stimulated ARF1 GTP hydrolysis, GDP tracer FP | inhibition, % at 16.5 µM | 30% of 890 active | AID 651608;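 active means average inhibition over triplicates above the hit cutoff set in the earlier primary screen, cut at about 25% in these data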;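 further: 0% = Arfgap1 plus ARF1-GTP with DMSO and 100% = wells lacking Arfgap1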
Starred values were filed as active, the others as inactive; / = not tested or not shown; ! = a repeat was not active. An excerpt weighted towards active compounds, which were near 1.2% of everything screened.

SMILES	GC-A act	ASAP1 GAP inh	HCV core dimer	CTSL1 counter	ARFGAP1 inhibitor	NPR2 activator	ARFGAP1 confirm
CCCOc1ccc(/C=C2/C(=O)ON=C2C)cc1OCC	34.5	-5.8	10.1	1.3	-1.7	18.6	/
Cc1ccc(-c2cc(C(=O)Nc3ccc(S(=O)(=O)Nc4nc(C)cc(C)n4)cc3)c3ccccc3n2)cc1	-1.9	12.7	25.8	1.9	16.8	-2.6	/
CCn1c(C)c(C(C)=O)c(N2CCN(c3ccc(OC)cc3)CC2)nc1=S	3.1	2.1	12.5	2.2	40.7*	5.0	2.8
COc1ccc(-n2c(SCC(=O)Nc3nccs3)nc3sc4c(c3c2=O)CCN(C)C4)cc1	6.9	9.1	25.6	0.0	25.1*	1.5	27.1*
Cc1cc(=O)oc(C)c1C(=O)N1CCN(C)CC1	-6.2	12.7	0.5	1.8	24.7*	0.0	-1.4
O=C(CN1C(=O)c2ccccc2C1=O)NCCc1c[nH]c2ccc(Cl)cc12	-1.9	4.9	10.5	-0.8	-10.4	-0.7	/
Cc1ccc(C(=O)N[C@@H](C)CN2C3=NC[C@H](C(C)C)N3C[C@H]2Cc2ccc(O)cc2)cc1Br	-6.8	-2.4	-3.5	-2.6	26.3*	-12.3	9.8
CC(C)CCn1c(Sc2nc3ccccc3s2)nc2c1c(=O)[nH]c(=O)n2C	-7.4	3.9	18.1	1.5	0.0	-8.2	/
CCOC(=O)C1CCCN(CCC(=O)Nc2ccccc2C)C1 (stereo not given)	-1.8	6.8	-3.1	5.8	25.8*	1.0	-5.8
Cc1ccc(-c2cc(C(=O)Nc3cc(C)on3)c3ccccc3n2)cc1	3.1	-3.6	-4.7	1.3	5.8	-0.8	/
O=C(/C=C/c1ccco1)Nc1ccc(N2CCCC2)cc1	-0.2	12.5	-21.6	-0.5	26.4*	3.2	-0.8
COc1cccc(NC(=O)CN(C)C(=O)c2cc3c(s2)CCC(C)C3)c1 (stereo not given)	3.0	4.0	8.3	-0.9	8.5	-1.0	/
COC(=O)c1cc(C)[nH]c2c(C)cc3nc4ccccc4c3c12	-41.5	-1.2	-1.6	1.9	41.0*	-11.9	13.8
O=[N+]([O-])c1ccc(O)c(-c2cc(C(F)(F)F)nc(-c3ccccc3)n2)c1	17.6	-6.8	41.0	4.7	6.8	3.8	/
CCc1ccc(S(=O)(=O)/N=C2\C=C(NS(=O)(=O)c3ccccc3)C(=O)c3ccccc32)cc1	0.6	10.6	/	/	-2.1	-0.6	/
O=C1c2ccccc2C(=O)N1CCCc1c[nH]c2ccc(Cl)cc12	-8.0	1.9	-6.0	-0.7	32.9*	-1.9	15.2
Cc1ccc(S(=O)(=O)N2CCN(S(=O)(=O)N3CCC(C)CC3)CC2)c(C)c1	-2.4	-6.6	4.1	1.9	-4.2	4.3	/
COC(=O)c1ccc(C(=O)Nc2ccc3c(c2)C(=O)NC3=O)cc1	-3.1	13.8	-4.3	8.9	23.3	-2.4	/
COc1cccc2c1SCc1ccccc1C2CC(N)=O (stereo not given)	-9.8	20.5	17.1	-0.3	30.6*	-5.7	-3.7
Cc1cccc2nc(-c3cccc(NC(=O)c4ccc(Cl)cc4)c3)cn12	4.0	15.3	4.4	-0.4	57.7*	6.2	24.4
O=C(COC(=O)CNS(=O)(=O)c1ccc2ccccc2c1)Nc1ccccc1Sc1ccccc1	11.0	7.5	13.2	-16.9	29.8*	1.8	7.5
Cn1c(=O)c2c(nc(SCc3cccnc3)n2Cc2ccccc2)n(C)c1=O	13.1	-10.2	9.7	5.2	25.8*	12.4	6.0
CN(CC(=O)N1CCc2[nH]c3ccc(F)cc3c2C1)CC1OCCO1	-0.5	-7.8	-1.9	0.6	4.8	1.5	/
O=C(/C=C/c1ccco1)Nc1ccc(C(=O)N2CCOCC2)cc1	3.6	-16.7	-2.2	2.7	-1.4	4.4	/
CC(C)C[C@@H](CCCc1ccccc1)CCC(=O)N(c1ccccc1)c1ccccc1	0.5	/	/	/	/	6.3	/
SMILES	GC-A act	ASAP1 GAP inh	HCV core dimer	CTSL1 counter	ARFGAP1 inhibitor	NPR2 activator	ARFGAP1 confirm
Cc1nn(C)cc1/C=N/NC(=O)c1ccc2c(c1)OCO2	-1.2	-11.3	1.2	0.8	13.9	3.2	/
O=C(Cc1ccccc1)NC1(O)C(=O)c2ccccc2C1=O	2.4	13.7	-22.0	34.1*	27.3*	-5.8	9.3
CC(C)(C)c1ccc(C(=O)NCc2ccccc2)cc1	5.0	-13.4	9.5	-1.9	-8.2	-0.8	/
O=C(CCSc1nnc(-c2ccncc2)o1)Nc1ccccc1Cl	-17.6	-2.2	-0.2	-2.9	29.1*	-16.1	-7.4
CCCc1ccc(NC(C)C(=O)Nc2ccc(S(=O)(=O)N3CCOCC3)cc2)cc1 (stereo not given)	7.6	2.7	/	/	1.5	1.2	/
O=C(N/N=C/c1ccc(O)cc1O)c1ccc(CN2C(=O)c3cccc4cccc2c34)cc1	-3.5	7.4	54.2*	11.2	26.6*	4.9	80.4*
Cc1cc(C)c(S(=O)(=O)c2ccc(F)cc2C)c(Cl)n1	4.4	8.6	4.1	0.7	30.4*	3.2	1.2
COc1ccc(C(=O)N/C(=C\c2ccccc2)C(=O)NCc2cccnc2)cc1	0.1	-4.1	-2.8	-1.4	24.9*	9.0	1.8
Nn1c(SCc2ccccc2)nnc1-c1ccco1	-0.9	-6.1	3.9	-0.7	-11.7	0.9	/
C[n+]1c2cc(N)ccc2cc2ccc(N)cc21	-5.4	19.9	/	/	24.9*!	-15.9	3.2
CN(C)c1nc2c(N)ncnc2n1C1OC(CO)C(O)C1O (stereo not given)	2.2	-3.8	/	/	-11.1	-6.3	/
COC(=O)c1ccc(N2CCN(C)CC2)c(NC(=O)COc2ccccc2Cl)c1	2.1	3.5	-2.4	-3.2	27.4*	4.1	2.3
N#Cc1ccc(Nc2nc(-c3ccccc3)cs2)cc1	8.7	0.1	/	/	30.3*	2.3	14.3
CN(C(=O)c1ccc(NC(=O)C2CCN(C(=O)OC(C)(C)C)CC2)cc1)C1CC1	5.8	10.6	/	/	24.6*	0.9	0.7
O=C(OCC(=O)N1CCCC1)c1ccc(OC(F)(F)F)cc1	1.7	20.4	2.3	-5.5	25.0*	3.3	2.0
COc1ccc(NC(=O)CSc2nc(C)cs2)cc1OC	-3.1	-14.8	1.4	-0.2	-9.2	-4.6	/
Cc1ccc(C(=O)Nc2ccc3c(c2)C(=O)NC3=O)cc1	-3.2	13.2	-0.2	-0.4	25.2*	-7.7	-3.2
Cc1ccc(S(=O)(=O)N/N=C\c2cn(CC(N)=O)c3ccccc23)cc1	1.3	0.3	5.6	-1.2	29.9*	3.6	-7.0
